In one data set the target is T1, Neutrophil elastase (Homo sapiens, UniProt P08246).
T1 sequence (P08246 whole entry): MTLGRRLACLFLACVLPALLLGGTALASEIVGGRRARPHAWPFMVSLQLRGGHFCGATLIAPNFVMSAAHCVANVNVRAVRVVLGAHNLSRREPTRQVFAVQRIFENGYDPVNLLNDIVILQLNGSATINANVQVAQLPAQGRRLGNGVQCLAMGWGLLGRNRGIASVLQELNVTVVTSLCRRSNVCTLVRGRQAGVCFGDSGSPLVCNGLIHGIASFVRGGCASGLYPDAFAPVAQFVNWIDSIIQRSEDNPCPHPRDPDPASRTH
Description: Inhibition of human neutrophil elastase using N-(OMe-succinyl)-Ala-Ala-Pro-Val-p-nitroanilide as substrate incubated for 15 mins followed by substrate addition and measured for every 30 sec for 30 mins by spectrophotometry.

The subject of data set [1] is BEAS-2B. Description: Cytoprotective activity in human BEAS2B cells assessed as reduction in HNE-induced cell death incubated for 24 hrs by MTT assay. The format is functional, cell-based. The essentials:
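BEAS-2B bronchial epithelial cells were cotreated with compound and 100 nM HNE for 24 h, and viability was read with MTT reagent.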

In data set [2] the test system is BEAS-2B. The experiment in a line: Upregulation of IL-1beta in human BEAS2B cells incubated for 3 hrs by RT-qPCR analysis.
The nature of data set [3]: Metabolic stability in human liver microsomes at 200 uM incubated for 24 hrs by HPLC-MS analysis. The format is ADME, Microsome. The essentials: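 Compound was incubated with pooled human liver microsomes without NADPH for up to 24 h to assess NADPH-independent metabolism; mean ± SD, n = 3.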
A short description of data set [4]: Stability in human serum at 200 uM incubated for 24 hrs by HPLC-MS analysis. The format is ADME, cell-free. The essentials: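 Compound was incubated in human serum at 37 °C and followed over 24 h.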
Data set [5] is described as follows: Metabolic stability in human liver microsome assessed as half life at 200 uM in presence of NADPH incubated for 24 hrs by HPLC-MS analysis. The format is ADME. The settings on record: liver microsomes.

Five molecules from ChEMBL document CHEMBL4342506 (ACS Med Chem Lett, 2020) can be followed below.

Active and inactive are the calls of the source. The calls are words filed in the database; no cut-off is given here. Some results are limits rather than exact numbers.

At Neutrophil elastase, `C/C=C1\NC(=O)[C@@H](NC(=O)OC(C)(C)C)[C@@H](C)OC(=O)[C@H](C(C)C)NC(=O)[C@H](Cc2ccc(O)cc2)N(C)C(=O)[C@H](Cc2ccccc2)N2C(=O)[C@H](CC[C@H]2O)NC1=O` showed an IC50 above 10000 nM.
Consider `C/C=C1\NC(=O)[C@@H](NC(C)=O)[C@@H](C)OC(=O)[C@H](C(C)C)NC(=O)[C@H](Cc2ccc(O)cc2)N(C)C(=O)[C@H](Cc2ccccc2)N2C(=O)[C@H](CC[C@H]2O)NC1=O`, for which the IC50 at Neutrophil elastase worked out at 10000 nM.
Regarding `C/C=C1\NC(=O)[C@@H](NC(=O)[C@H](CCC(N)=O)NC(=O)CN2CCOCC2)[C@@H](C)OC(=O)[C@H](C(C)C)NC(=O)[C@H](Cc2ccc(O)cc2)N(C)C(=O)[C@H](Cc2ccccc2)N2C(=O)[C@H](CC[C@H]2O)NC1=O`, the EC50 in the data set with BEAS-2B [1] turned out to be 185 nM. This molecule also gave an IC50 against Neutrophil elastase of 197 nM. For the same molecule, in the data set with BEAS-2B [2], the result was inactive.
For `C/C=C1\NC(=O)[C@@H](NC(=O)[C@H](CCC(N)=O)NC(=O)CCCCC)[C@@H](C)OC(=O)[C@H](C(C)C)NC(=O)[C@H](Cc2ccc(O)cc2)N(C)C(=O)[C@H](Cc2ccccc2)N2C(=O)[C@H](CC[C@H]2O)NC1=O` [LYNGBYASTATIN 7], the Stability entry in data set [3] and in data set [4] was “Stable” each time. In addition, in the data set with BEAS-2B [1], the EC50 was 20 nM. In addition, the result in the data set on BEAS-2B [2] was Active. Further, the half-life at 200 µM in data set [5] is 2 h.
For `C/C=C1\NC(=O)[C@@H](NC(=O)[C@H](CCC(N)=O)NC(=O)CC2CCCCC2)[C@@H](C)OC(=O)[C@H](C(C)C)NC(=O)[C@H](Cc2ccc(O)cc2)N(C)C(=O)[C@H](Cc2ccccc2)N2C(=O)[C@H](CC[C@H]2O)NC1=O`, the EC50 in the data set on BEAS-2B [1] is 91 nM. The same molecule registered an IC50 against Neutrophil elastase of 103 nM. Further, the outcome in the data set with BEAS-2B [2] was Active.
